# pIC50: −log10 of the molar value.
# System: Plasmodium falciparum
# Assay: Antimalarial activity against chloroquine-resistant Plasmodium falciparum W2 cultured in human erythrocytes assessed as inhibition of parasite growth incubated for 48 hrs by YOYO-1 staining based flow cytometry
# Assay type: functional, organism-based
# Conditions: W2, 48 h
row,Structure (SMILES),pIC50
1,N#Cc1cnc(Oc2ccc3c(c2)B(O)OC3)cn1,6.33
2,CN(C)Cc1cnc(Oc2ccc3c(c2)B(O)OC3)cn1,< 5.00
3,OB1OCc2ccc(Oc3cnc(-c4nnn[nH]4)cn3)cc21,< 5.00
4,CN(C)C(=O)c1cnc(Oc2ccc3c(c2)B(O)OC3)cn1,6.82
5,CC(C)(C)OC(=O)c1cnc(Oc2ccc3c(c2)B(O)OC3)cn1,7.72
6,C[C@@H]1CC[C@H]2[C@@H](C)C(=O)O[C@@H]3O[C@@]4(C)CC[C@@H]1[C@]32OO4 [ARTEMISININ],8.22
7,CC(C)OC(=O)c1cnc(Oc2ccc3c(c2)B(O)OC3)cn1,8.92
8,NCc1cnc(Oc2ccc3c(c2)B(O)OC3)cn1,6.96
9,CNC(=O)c1cnc(Oc2ccc3c(c2)B(O)OC3)cn1,6.62
10,CCNC(=O)c1cnc(Oc2ccc3c(c2)B(O)OC3)cn1,6.92
11,Cc1nnc(-c2cnc(Oc3ccc4c(c3)B(O)OC4)cn2)o1,< 5.00
12,CN(C)CCNC(=O)c1cnc(Oc2ccc3c(c2)B(O)OC3)cn1,5.18
13,OCc1cnc(Oc2ccc3c(c2)B(O)OC3)cn1,6.36
14,COC(=O)c1ccc(Oc2ccc3c(c2)B(O)OC3)cn1,7.64
15,CC1(C)COC(c2cnc(Oc3ccc4c(c3)B(O)OC4)cn2)=N1,6.10
16,CCOC(=O)c1cnc(Oc2ccc3c(c2)B(O)OC3)cn1,9.30

# System: Plasmodium falciparum
# Assay: Antimalarial activity against chloroquine-sensitive Plasmodium falciparum 3D7 cultured in human erythrocytes incubated for 48 hrs by [3H]-hypoxanthine incorporation assay
# Assay type: functional, organism-based
# Conditions: not given
# Summary of the method: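 3D7 parasites in human erythrocytes, RPMI-1640 with 0.5% Albumax II, […], 37 °C, 5% O2/5% CO2. Asynchronous cultures (0.5% parasitemia, 2% hematocrit) given 3-fold serial dilutions for 24 h. [3H]hypoxanthine then added for a further 24 h, and incorporation counted by scintillation. Normalised to drug-free infected cells. IC50 from at least three independent experiments.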
row,Structure (SMILES),pIC50
1,N#Cc1cnc(Oc2ccc3c(c2)B(O)OC3)cn1,5.49
2,CN(C)Cc1cnc(Oc2ccc3c(c2)B(O)OC3)cn1,< 5.30
3,OB1OCc2ccc(Oc3cnc(-c4nnn[nH]4)cn3)cc21,< 5.30
4,CN(C)C(=O)c1cnc(Oc2ccc3c(c2)B(O)OC3)cn1,6.02
5,CC(C)(C)OC(=O)c1cnc(Oc2ccc3c(c2)B(O)OC3)cn1,7.66
6,CC(C)OC(=O)c1cnc(Oc2ccc3c(c2)B(O)OC3)cn1,8.85
7,NCc1cnc(Oc2ccc3c(c2)B(O)OC3)cn1,6.33
8,CNC(=O)c1cnc(Oc2ccc3c(c2)B(O)OC3)cn1,6.49
9,CCNC(=O)c1cnc(Oc2ccc3c(c2)B(O)OC3)cn1,6.06
10,Cc1nnc(-c2cnc(Oc3ccc4c(c3)B(O)OC4)cn2)o1,< 5.30
11,O=C1C(O)=C([C@H]2CC[C@H](c3ccc(Cl)cc3)CC2)C(=O)c2ccccc21 [ATOVAQUONE],9.00
12,CN(C)CCNC(=O)c1cnc(Oc2ccc3c(c2)B(O)OC3)cn1,< 5.30
13,OCc1cnc(Oc2ccc3c(c2)B(O)OC3)cn1,5.65
14,COC(=O)c1ccc(Oc2ccc3c(c2)B(O)OC3)cn1,6.92
15,CC1(C)COC(c2cnc(Oc3ccc4c(c3)B(O)OC4)cn2)=N1,5.84
16,CCOC(=O)c1cnc(Oc2ccc3c(c2)B(O)OC3)cn1,8.36

# System: Jurkat
# Assay: Cytotoxicity against human Jurkat cells incubated for 72 hrs by MTT assay
# Assay type: cell-based
# Conditions: not given
row,Structure (SMILES),pIC50
1,CN(C)C(=O)c1cnc(Oc2ccc3c(c2)B(O)OC3)cn1,< 4.00
2,CC(C)(C)OC(=O)c1cnc(Oc2ccc3c(c2)B(O)OC3)cn1,< 4.00
3,CC(C)OC(=O)c1cnc(Oc2ccc3c(c2)B(O)OC3)cn1,< 4.00
4,CCNC(=O)c1cnc(Oc2ccc3c(c2)B(O)OC3)cn1,4.10
5,COC(=O)c1ccc(Oc2ccc3c(c2)B(O)OC3)cn1,< 4.00
6,CCOC(=O)c1cnc(Oc2ccc3c(c2)B(O)OC3)cn1,4.77

# From ChEMBL document CHEMBL3580633, “Benzoxaborole antimalarial agents. Part 4. Discovery of potent 6-(2-(alkoxycarbonyl)pyrazinyl-5-oxy)-1,3-dihydro-1-hydroxy-2,1-benzoxaboroles” (J Med Chem, 2015)
